FXIa inh 1536 – inhibitors of human coagulation factor XIa; P03951; purified FXIa, Boc-Glu-Ala-Arg-AMC fluorogenic substrate; inhibition, % at 5 µM; hit rate 0.14% among 220,000;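 active = inhibition of at least 40%; inactive = inhibition below 40%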;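 note: fluorescence of freed AMC excited at 355 nm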
KLK5 inh – inhibitors of human kallikrein 5 | Q9Y337 | recombinant hK5, fluorogenic AMC substrate cleavage | inhibition, % at 5 µM | hit rate 0.59% among 210,000;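 active = inhibition of 40% or more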
Target sequence (Q9Y337 67-293 limits assumed): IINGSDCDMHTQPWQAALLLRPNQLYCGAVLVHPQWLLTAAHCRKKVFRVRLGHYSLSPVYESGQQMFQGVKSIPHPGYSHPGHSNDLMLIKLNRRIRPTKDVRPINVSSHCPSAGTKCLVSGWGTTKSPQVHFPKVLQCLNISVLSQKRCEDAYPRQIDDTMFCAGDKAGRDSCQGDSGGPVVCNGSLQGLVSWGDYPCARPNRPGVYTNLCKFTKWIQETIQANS
FXIIa inh 1536 – factor XIIa (human) inhibition; inhibition, % at 5 µM; purified FXIIa, Boc-QGR-AMC fluorogenic substrate, 2 h; P00748; AID 800; hit rate 0.3% among 220,000; in the data active = inhibition above about 40%
Wee1 stabilizer – inhibitors of human Wee1 degradation; reporter increase, % at 5 µM; HeLa Luc-Wee1K328M stability, luciferase luminescence; 100% = proteasome inhibitor MG132 effect; AID 1321; P30291; hit rate 1.2% among 220,000;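 active = activation above the mean of all tested compounds plus 3 SD, set per screening run, cut at about 8.8% in these data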;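 note: cells exposed to compound for 20 h before luminescence read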
Thrombin inh – thrombin (human) inhibition; P00734; AID 1046; hit rate 0.26% among 220,000; inhibition, % at 5 µM; alpha-thrombin, Boc-VPR-AMC fluorogenic substrate cleavage;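 active = inhibition at or above 40%; inactive = inhibition below 40%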
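Material: human alpha-thrombin protein; Also added: Boc-VPR-AMC substrate, 15 µM final; Timing: enzyme reaction carried out at room temperature; Signal: fluorescence, ex 355 nm, em 460 nm; Measure: % inhibition of thrombin; Controls: enzyme without compound as high, wells lacking enzyme as low.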
A number is an active result. Rows were chosen to be rich in hits. Some 2.2% of all compounds tested hit in one or more screens of this group.

Nc1c(C(=O)Nc2ccc(Cl)c(Cl)c2)sc2nc(-c3cccnc3)ccc12 was read as FXIa inh 1536 inactive, KLK5 inh 48, FXIIa inh 1536 inactive, Wee1 stabilizer inactive and Thrombin inh inactive.
`CCn1c(SCC(=O)O)nnc1-c1cccnc1` gave FXIa inh 1536 inactive, KLK5 inh inactive, FXIIa inh 1536 inactive, Wee1 stabilizer inactive and Thrombin inh inactive.
For O=C(CCC1CCCN(Cc2cccc(Cl)c2)C1)NCc1ccccc1F (stereo not given) the results were FXIa inh 1536 inactive, KLK5 inh inactive, FXIIa inh 1536 inactive, Wee1 stabilizer inactive and Thrombin inh inactive.
For CCCN(CCC)CCCNC(=O)CS(=O)Cc1nc(-c2ccc(OC)c(OC)c2)oc1C (stereo not given) the results were FXIa inh 1536 inactive, KLK5 inh inactive, FXIIa inh 1536 inactive, Wee1 stabilizer inactive and Thrombin inh inactive.
Screening O=C(OCC(=O)N1CCCC1)c1c2c(nc3ccccc13)CCCCC2 returned FXIa inh 1536 inactive, KLK5 inh inactive, FXIIa inh 1536 inactive, Wee1 stabilizer inactive and Thrombin inh inactive.
`Cc1nn(C)c(C)c1S(=O)(=O)N1CCC(C(=O)NCCC2=CCCCC2)CC1` gave FXIa inh 1536 inactive, KLK5 inh 65, FXIIa inh 1536 41, Wee1 stabilizer inactive and Thrombin inh 42.
Screening COc1ccc(NC(=O)c2cccc(S(=O)(=O)Nc3ccc(Br)cc3)c2)cn1 returned FXIa inh 1536 inactive, KLK5 inh 40, FXIIa inh 1536 inactive, Wee1 stabilizer inactive and Thrombin inh inactive.
`CCOC(=O)C1(Cc2cccc(OC)c2)CCN(Cc2ccc(C)s2)CC1` gave FXIa inh 1536 inactive, FXIIa inh 1536 inactive, Wee1 stabilizer inactive and Thrombin inh inactive.
Screening Cc1cccc(Cn2cnc3c(NS(C)(=O)=O)c(C)c(C)cc32)c1 returned FXIa inh 1536 inactive, KLK5 inh 57, FXIIa inh 1536 inactive, Wee1 stabilizer inactive and Thrombin inh inactive.
NC(=O)c1sc2nc(-c3cccnc3)ccc2c1N was read as FXIa inh 1536 inactive, KLK5 inh inactive, FXIIa inh 1536 inactive, Wee1 stabilizer inactive and Thrombin inh inactive.
Screening CC(=O)c1ccc(O)c(CSC2=NCCS2)c1 returned FXIa inh 1536 inactive, KLK5 inh inactive, FXIIa inh 1536 inactive, Wee1 stabilizer inactive and Thrombin inh 67.
Screening CCOC(=O)c1cnc2c(C)c(C)ccc2c1Nc1ccc(S(=O)(=O)Nc2ncccn2)cc1 returned FXIa inh 1536 inactive, KLK5 inh inactive, FXIIa inh 1536 inactive, Wee1 stabilizer inactive and Thrombin inh inactive.
CCOC(=O)c1sc(-c2ccc(OC)cc2)cc1N was read as FXIa inh 1536 inactive, KLK5 inh inactive, FXIIa inh 1536 inactive, Wee1 stabilizer 11 and Thrombin inh inactive.
For Cc1ccc(NC(=O)Cc2ncc(C(F)(F)F)cc2Cl)cc1Cl the results were FXIa inh 1536 inactive, KLK5 inh 57, FXIIa inh 1536 inactive, Wee1 stabilizer inactive and Thrombin inh inactive.
CC(C)=CCC/C(C)=C/CC/C(C)=N/O was read as FXIa inh 1536 inactive, KLK5 inh inactive, FXIIa inh 1536 40, Wee1 stabilizer inactive and Thrombin inh inactive.
Screening Cc1nnc2n(CCc3ccccc3)c(=O)c3c4c(sc3n12)CCCC4 returned Wee1 stabilizer 9.3.
For COC(=O)c1ccccc1NC(=O)Nc1cc(C)ccn1 the results were FXIa inh 1536 inactive, KLK5 inh inactive, FXIIa inh 1536 41, Wee1 stabilizer inactive and Thrombin inh inactive.
For N#CCCN(Cc1ccccc1)C(=O)c1cccs1 the results were FXIa inh 1536 inactive, KLK5 inh inactive, FXIIa inh 1536 inactive, Wee1 stabilizer inactive and Thrombin inh inactive.
For CCc1ccc2[nH]c(O)c(N=Nc3nc(-c4ccccc4)cs3)c2c1 the results were FXIa inh 1536 inactive, KLK5 inh inactive, FXIIa inh 1536 inactive, Wee1 stabilizer 9.7 and Thrombin inh inactive.
`CCOC(=O)c1ccc(NC(=O)COC)cc1` gave FXIa inh 1536 inactive, KLK5 inh inactive, FXIIa inh 1536 inactive, Wee1 stabilizer inactive and Thrombin inh inactive.
CC(C)(C)c1cc(=O)n(-c2ccccc2)[nH]1 was read as FXIa inh 1536 inactive, KLK5 inh inactive, FXIIa inh 1536 inactive, Wee1 stabilizer inactive and Thrombin inh inactive.
